Reference: ChEMBL document CHEMBL3351385, “Synthesis and preliminary mechanistic evaluation of 5-(p-tolyl)-1-(quinolin-2-yl)pyrazole-3-carboxylic acid amides with potent antiproliferative activity on human cancer cell lines” (Eur J Med Chem, 2014)
Active and inactive are the calls of the source. No cut-off for these calls is given here.

What was measured:
[1] = biological target: NUAK family SNF1-like kinase 1 (Homo sapiens) (UniProt O60285); experiment: Inhibition of NUAK1 (unknown origin) assessed as remaining enzyme activity at 10 uM by radioactive [33P]-ATP filter binding assay
[2] = biological target: Tyrosine-protein kinase Lck (Homo sapiens) (UniProt P06239); experiment: Inhibition of LCK (unknown origin) assessed as remaining enzyme activity at 10 uM by radioactive [33P]-ATP filter binding assay
[3] = biological target: MAP kinase-activated protein kinase 5 (Homo sapiens) (UniProt Q8IW41); experiment: Inhibition of PRAK (unknown origin) assessed as remaining enzyme activity at 10 uM by radioactive [33P]-ATP filter binding assay
[4] = biological target: Mitogen-activated protein kinase 9 (Homo sapiens) (UniProt P45984); experiment: Inhibition of JNK2 (unknown origin) assessed as remaining enzyme activity at 10 uM by radioactive [33P]-ATP filter binding assay
[5] = biological target: Dual specificity testis-specific protein kinase 1 (Homo sapiens) (UniProt Q15569); experiment: Inhibition of TESK1 (unknown origin) assessed as remaining enzyme activity at 10 uM by radioactive [33P]-ATP filter binding assay
[6] = biological target: Serine/threonine-protein kinase ULK2 (Homo sapiens) (UniProt Q8IYT8); experiment: Inhibition of ULK2 (unknown origin) assessed as remaining enzyme activity at 10 uM by radioactive [33P]-ATP filter binding assay
[7] = biological target: Insulin receptor-related protein (Homo sapiens) (UniProt P14616); experiment: Inhibition of IRR (unknown origin) assessed as remaining enzyme activity at 10 uM by radioactive [33P]-ATP filter binding assay
[8] = biological target: Inhibitor of nuclear factor kappa-B kinase subunit beta (Homo sapiens) (UniProt O14920); experiment: Inhibition of IKKbeta (unknown origin) assessed as remaining enzyme activity at 10 uM by radioactive [33P]-ATP filter binding assay
[9] = biological target: Serine/threonine-protein kinase tousled-like 1 (Homo sapiens) (UniProt Q9UKI8); experiment: Inhibition of TLK1 (unknown origin) assessed as remaining enzyme activity at 10 uM by radioactive [33P]-ATP filter binding assay
[10] = biological target: Serine/threonine-protein kinase OSR1 (Homo sapiens) (UniProt O95747); experiment: Inhibition of OSR1 (unknown origin) assessed as remaining enzyme activity at 10 uM by radioactive [33P]-ATP filter binding assay
[11] = biological target: Interleukin-1 receptor-associated kinase 4 (Homo sapiens) (UniProt Q9NWZ3); experiment: Inhibition of IRAK4 (unknown origin) assessed as remaining enzyme activity at 10 uM by radioactive [33P]-ATP filter binding assay
[12] = biological target: Mitogen-activated protein kinase 12 (Homo sapiens) (UniProt P53778); experiment: Inhibition of p38gamma (unknown origin) assessed as remaining enzyme activity at 10 uM by radioactive [33P]-ATP filter binding assay
How it was run: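 Single-concentration screen against a 140-kinase panel. Done by the International Center for Kinase Profiling, University of Dundee, with a radioactive 33P-ATP filter-binding read-out.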

[13] = biological target: Ephrin type-B receptor 4 (Homo sapiens) (UniProt P54760); experiment: Inhibition of EPHB4 (unknown origin) assessed as remaining enzyme activity at 10 uM by radioactive [33P]-ATP filter binding assay
How it was run: (§1)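 A single 10 µM concentration was tested across a 140-kinase panel. Activity was measured by a radioactive 33P-ATP filter-binding assay run at the International Center for Kinase Profiling, University of Dundee.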

[14] = biological target: Casein kinase I isoform gamma-2 (Homo sapiens) (UniProt P78368); experiment: Inhibition of CK1gamma2 (unknown origin) assessed as remaining enzyme activity at 10 uM by radioactive [33P]-ATP filter binding assay; how it was run: as §1
[15] = biological target: Ribosomal protein S6 kinase alpha-1 (Homo sapiens) (UniProt Q15418); experiment: Inhibition of RSK1 (unknown origin) assessed as remaining enzyme activity at 10 uM by radioactive [33P]-ATP filter binding assay
[16] = biological target: Eukaryotic elongation factor 2 kinase (Homo sapiens) (UniProt O00418); experiment: Inhibition of EF2K (unknown origin) assessed as remaining enzyme activity at 10 uM by radioactive [33P]-ATP filter binding assay; how it was run: as §1
[17] = biological target: Mitogen-activated protein kinase 8 (Homo sapiens) (UniProt P45983); experiment: Inhibition of JNK1 (unknown origin) assessed as remaining enzyme activity at 10 uM by radioactive [33P]-ATP filter binding assay
[18] = biological target: Fibroblast growth factor receptor 1 (Homo sapiens) (UniProt P11362); experiment: Inhibition of FGFR1 (unknown origin) assessed as remaining enzyme activity at 10 uM by radioactive [33P]-ATP filter binding assay; how it was run: as §1
[19] = biological target: Mitogen-activated protein kinase 10 (Homo sapiens) (UniProt P53779); experiment: Inhibition of JNK3 (unknown origin) assessed as remaining enzyme activity at 10 uM by radioactive [33P]-ATP filter binding assay
[20] = biological target: Tau-tubulin kinase 2 (Homo sapiens) (UniProt Q6IQ55); experiment: Inhibition of TTBK2 (unknown origin) assessed as remaining enzyme activity at 10 uM by radioactive [33P]-ATP filter binding assay
[21] = biological target: Maternal embryonic leucine zipper kinase (Homo sapiens) (UniProt Q14680); experiment: Inhibition of MELK (unknown origin) assessed as remaining enzyme activity at 10 uM by radioactive [33P]-ATP filter binding assay
[22] = biological target: Discoidin domain-containing receptor 2 (Homo sapiens) (UniProt Q16832); experiment: Inhibition of DDR2 (unknown origin) assessed as remaining enzyme activity at 10 uM by radioactive [33P]-ATP filter binding assay; how it was run: as §1
[23] = biological target: Serine/threonine-protein kinase MARK2 (Homo sapiens) (UniProt Q7KZI7); experiment: Inhibition of MARK2 (unknown origin) assessed as remaining enzyme activity at 10 uM by radioactive [33P]-ATP filter binding assay
[24] = biological target: Tau-tubulin kinase 1 (Homo sapiens) (UniProt Q5TCY1); experiment: Inhibition of TTBK1 (unknown origin) assessed as remaining enzyme activity at 10 uM by radioactive [33P]-ATP filter binding assay
Huh-7 = experiment: Induction of cell death in human HuH7 cells assessed as induction of intracytoplasmic vacuoles at cytotoxic IC50 level after 72 hrs by inverted light microscopy; assay type: functional, cell-based
How it was run: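 They were viewed under an inverted light microscope at 20× for death morphology, including intracytoplasmic vacuoles.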

[25] = biological target: Ephrin type-A receptor 4 (Homo sapiens) (UniProt P54764); experiment: Inhibition of EPHA4 (unknown origin) assessed as remaining enzyme activity at 10 uM by radioactive [33P]-ATP filter binding assay; how it was run: as §1
[26] = biological target: Mitogen-activated protein kinase 14 (Homo sapiens) (UniProt Q16539); experiment: Inhibition of p38alpha (unknown origin) assessed as remaining enzyme activity at 10 uM by radioactive [33P]-ATP filter binding assay
[27] = biological target: Ephrin type-B receptor 1 (Homo sapiens) (UniProt P54762); experiment: Inhibition of EPHB1 (unknown origin) assessed as remaining enzyme activity at 10 uM by radioactive [33P]-ATP filter binding assay; how it was run: as §1
[28] = biological target: Testis-specific serine/threonine-protein kinase 1 (Homo sapiens) (UniProt Q9BXA7); experiment: Inhibition of TSSK1 (unknown origin) assessed as remaining enzyme activity at 10 uM by radioactive [33P]-ATP filter binding assay
Sequence of Testis-specific serine/threonine-protein kinase 1 (Homo sapiens) (Q9BXA7 whole entry): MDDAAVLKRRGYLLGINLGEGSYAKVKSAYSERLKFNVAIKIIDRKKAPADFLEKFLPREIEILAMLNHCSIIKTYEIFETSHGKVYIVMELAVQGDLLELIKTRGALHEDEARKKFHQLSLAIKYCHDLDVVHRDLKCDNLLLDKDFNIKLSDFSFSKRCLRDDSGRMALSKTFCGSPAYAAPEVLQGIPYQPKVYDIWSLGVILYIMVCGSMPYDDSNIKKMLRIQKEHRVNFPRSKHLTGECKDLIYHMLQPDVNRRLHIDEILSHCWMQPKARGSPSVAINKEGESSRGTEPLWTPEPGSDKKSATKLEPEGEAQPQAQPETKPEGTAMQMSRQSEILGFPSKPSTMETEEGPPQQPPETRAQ

Sequence of Inhibitor of nuclear factor kappa-B kinase subunit beta (Homo sapiens) (O14920 whole entry): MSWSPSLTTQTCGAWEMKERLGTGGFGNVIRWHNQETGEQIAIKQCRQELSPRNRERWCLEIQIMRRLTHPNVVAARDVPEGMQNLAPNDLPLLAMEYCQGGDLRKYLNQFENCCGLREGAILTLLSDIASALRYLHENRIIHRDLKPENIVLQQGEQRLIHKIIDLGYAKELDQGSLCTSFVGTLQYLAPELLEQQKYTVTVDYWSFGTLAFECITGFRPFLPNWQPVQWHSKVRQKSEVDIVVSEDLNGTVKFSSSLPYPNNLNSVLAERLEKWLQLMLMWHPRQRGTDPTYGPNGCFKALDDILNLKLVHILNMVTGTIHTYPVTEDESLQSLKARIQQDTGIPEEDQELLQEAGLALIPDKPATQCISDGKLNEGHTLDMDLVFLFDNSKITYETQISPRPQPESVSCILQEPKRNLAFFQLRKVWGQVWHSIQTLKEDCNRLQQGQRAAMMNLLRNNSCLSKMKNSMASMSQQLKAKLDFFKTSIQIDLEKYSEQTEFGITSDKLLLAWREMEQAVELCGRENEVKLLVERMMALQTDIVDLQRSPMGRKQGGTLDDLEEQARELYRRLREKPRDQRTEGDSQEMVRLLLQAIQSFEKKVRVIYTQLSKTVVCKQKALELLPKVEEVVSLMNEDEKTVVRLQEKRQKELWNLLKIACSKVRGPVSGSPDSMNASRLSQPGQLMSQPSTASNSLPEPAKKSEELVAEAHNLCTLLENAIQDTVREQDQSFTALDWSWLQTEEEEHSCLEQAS
Sequence of Tyrosine-protein kinase Lck (Homo sapiens) (P06239 2-509 limits assumed): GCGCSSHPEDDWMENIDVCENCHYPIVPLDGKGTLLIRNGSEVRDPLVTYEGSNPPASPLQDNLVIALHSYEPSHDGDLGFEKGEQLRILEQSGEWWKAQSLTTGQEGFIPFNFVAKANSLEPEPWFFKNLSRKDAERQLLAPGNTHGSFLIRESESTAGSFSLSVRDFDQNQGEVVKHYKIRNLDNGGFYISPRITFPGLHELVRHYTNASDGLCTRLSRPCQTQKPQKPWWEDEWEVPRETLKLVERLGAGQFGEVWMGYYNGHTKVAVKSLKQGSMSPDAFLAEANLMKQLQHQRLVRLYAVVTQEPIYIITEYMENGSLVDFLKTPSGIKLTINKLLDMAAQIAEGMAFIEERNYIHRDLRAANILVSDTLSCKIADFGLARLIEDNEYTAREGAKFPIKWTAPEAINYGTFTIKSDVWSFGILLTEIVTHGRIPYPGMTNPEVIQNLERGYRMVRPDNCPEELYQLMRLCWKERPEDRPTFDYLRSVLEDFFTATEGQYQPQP
Sequence of Tau-tubulin kinase 1 (Homo sapiens) (Q5TCY1 whole entry): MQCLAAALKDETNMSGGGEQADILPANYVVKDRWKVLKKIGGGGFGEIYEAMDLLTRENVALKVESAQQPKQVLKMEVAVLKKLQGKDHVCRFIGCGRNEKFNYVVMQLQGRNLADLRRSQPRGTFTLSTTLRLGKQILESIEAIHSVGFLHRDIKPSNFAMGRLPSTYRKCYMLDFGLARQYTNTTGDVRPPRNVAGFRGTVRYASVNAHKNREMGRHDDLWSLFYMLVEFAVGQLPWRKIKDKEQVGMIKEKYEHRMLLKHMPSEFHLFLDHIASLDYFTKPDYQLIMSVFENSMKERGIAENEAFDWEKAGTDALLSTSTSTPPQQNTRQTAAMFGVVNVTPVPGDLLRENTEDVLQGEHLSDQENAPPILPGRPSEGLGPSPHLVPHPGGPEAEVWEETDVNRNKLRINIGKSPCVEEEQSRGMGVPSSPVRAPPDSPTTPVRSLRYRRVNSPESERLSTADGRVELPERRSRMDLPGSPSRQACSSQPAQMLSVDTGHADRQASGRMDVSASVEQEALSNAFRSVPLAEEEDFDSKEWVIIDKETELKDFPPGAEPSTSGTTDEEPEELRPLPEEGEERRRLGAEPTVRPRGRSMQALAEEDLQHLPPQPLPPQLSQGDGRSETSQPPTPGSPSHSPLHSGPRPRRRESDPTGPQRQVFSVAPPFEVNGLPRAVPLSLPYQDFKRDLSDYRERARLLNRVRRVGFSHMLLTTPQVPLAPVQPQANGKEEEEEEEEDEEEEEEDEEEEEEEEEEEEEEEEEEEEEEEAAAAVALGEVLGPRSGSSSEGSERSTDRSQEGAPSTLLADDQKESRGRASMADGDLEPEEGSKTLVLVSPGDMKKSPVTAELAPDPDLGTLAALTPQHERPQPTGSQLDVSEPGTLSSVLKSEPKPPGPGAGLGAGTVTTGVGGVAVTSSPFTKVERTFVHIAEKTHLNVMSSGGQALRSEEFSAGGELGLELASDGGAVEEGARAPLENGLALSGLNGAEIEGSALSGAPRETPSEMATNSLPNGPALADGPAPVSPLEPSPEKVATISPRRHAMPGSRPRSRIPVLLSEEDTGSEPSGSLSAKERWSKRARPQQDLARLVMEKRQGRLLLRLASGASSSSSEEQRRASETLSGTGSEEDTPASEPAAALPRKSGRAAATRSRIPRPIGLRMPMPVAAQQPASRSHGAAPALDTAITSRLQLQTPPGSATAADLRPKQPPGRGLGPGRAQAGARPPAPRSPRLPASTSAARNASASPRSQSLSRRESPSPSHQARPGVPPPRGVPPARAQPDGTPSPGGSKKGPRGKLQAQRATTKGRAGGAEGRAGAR
Sequence of Insulin receptor-related protein (Homo sapiens) (P14616 27-742 limits assumed): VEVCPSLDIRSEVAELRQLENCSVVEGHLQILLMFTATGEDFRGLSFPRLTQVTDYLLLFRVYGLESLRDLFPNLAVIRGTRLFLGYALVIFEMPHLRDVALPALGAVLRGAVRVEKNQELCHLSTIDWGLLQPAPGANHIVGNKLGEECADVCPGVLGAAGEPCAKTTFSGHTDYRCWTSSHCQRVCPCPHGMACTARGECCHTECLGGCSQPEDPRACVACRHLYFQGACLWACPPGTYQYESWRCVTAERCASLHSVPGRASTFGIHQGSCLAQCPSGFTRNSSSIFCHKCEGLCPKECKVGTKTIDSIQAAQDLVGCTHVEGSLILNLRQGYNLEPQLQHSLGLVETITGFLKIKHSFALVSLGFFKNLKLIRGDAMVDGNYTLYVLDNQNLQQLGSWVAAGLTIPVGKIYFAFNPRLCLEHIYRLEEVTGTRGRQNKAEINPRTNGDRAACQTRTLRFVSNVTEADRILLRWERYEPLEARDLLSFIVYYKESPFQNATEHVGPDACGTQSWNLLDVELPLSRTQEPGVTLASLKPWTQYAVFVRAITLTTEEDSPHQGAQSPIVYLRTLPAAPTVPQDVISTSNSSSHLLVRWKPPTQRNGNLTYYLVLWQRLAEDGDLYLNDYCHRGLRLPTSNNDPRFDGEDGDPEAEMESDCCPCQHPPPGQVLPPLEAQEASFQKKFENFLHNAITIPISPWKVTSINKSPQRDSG
Sequence of Insulin receptor-related protein (Homo sapiens) (P14616 747-1297 limits assumed): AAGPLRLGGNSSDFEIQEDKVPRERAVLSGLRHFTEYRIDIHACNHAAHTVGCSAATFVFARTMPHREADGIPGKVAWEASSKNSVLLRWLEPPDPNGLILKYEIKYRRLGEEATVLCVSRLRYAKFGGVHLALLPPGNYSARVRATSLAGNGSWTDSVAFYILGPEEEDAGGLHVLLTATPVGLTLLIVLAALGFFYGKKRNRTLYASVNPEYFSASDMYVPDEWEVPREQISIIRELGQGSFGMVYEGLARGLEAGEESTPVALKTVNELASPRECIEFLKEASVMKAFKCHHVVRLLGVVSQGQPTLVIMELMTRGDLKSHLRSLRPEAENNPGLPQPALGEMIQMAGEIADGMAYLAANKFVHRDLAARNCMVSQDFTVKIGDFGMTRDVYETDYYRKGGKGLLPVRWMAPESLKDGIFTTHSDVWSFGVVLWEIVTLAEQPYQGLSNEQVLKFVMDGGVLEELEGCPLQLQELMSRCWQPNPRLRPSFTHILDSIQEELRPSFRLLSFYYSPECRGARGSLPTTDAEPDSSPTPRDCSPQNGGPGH
Sequence of Mitogen-activated protein kinase 14 (Homo sapiens) (Q16539 whole entry): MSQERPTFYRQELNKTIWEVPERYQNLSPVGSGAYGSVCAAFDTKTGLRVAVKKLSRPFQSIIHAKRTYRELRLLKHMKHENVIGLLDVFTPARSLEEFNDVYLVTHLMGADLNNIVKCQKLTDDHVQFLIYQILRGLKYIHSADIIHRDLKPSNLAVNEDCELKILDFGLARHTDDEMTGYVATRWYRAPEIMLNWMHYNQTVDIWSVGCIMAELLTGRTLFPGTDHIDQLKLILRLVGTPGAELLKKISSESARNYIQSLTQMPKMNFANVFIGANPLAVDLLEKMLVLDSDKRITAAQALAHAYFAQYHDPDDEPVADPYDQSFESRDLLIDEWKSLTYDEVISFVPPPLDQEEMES
Sequence of Mitogen-activated protein kinase 10 (Homo sapiens) (P53779 whole entry): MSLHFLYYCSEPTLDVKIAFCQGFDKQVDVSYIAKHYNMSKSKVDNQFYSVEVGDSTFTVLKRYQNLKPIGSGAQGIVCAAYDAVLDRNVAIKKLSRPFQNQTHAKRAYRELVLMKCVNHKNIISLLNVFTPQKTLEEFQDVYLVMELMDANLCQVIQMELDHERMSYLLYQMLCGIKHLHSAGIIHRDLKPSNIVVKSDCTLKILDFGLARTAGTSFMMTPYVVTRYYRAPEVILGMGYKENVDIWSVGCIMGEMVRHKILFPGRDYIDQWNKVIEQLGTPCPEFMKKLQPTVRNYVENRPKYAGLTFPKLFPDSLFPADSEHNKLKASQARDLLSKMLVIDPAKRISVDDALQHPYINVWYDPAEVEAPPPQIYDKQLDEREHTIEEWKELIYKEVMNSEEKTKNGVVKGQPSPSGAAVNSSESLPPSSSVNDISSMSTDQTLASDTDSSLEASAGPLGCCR

Activity [1]: 100%
Activity [2]: 99%
Activity [3]: 88%
Activity [4]: 100%
Activity [5]: 76%
Activity [6]: 112%
Activity [7]: 100%
Activity [8]: 70%
Activity [9]: 114%
Activity [10]: 111%
Activity [11]: 90%
Activity [12]: 107%
Activity [13]: 125%
Activity [14]: 99%
Activity [15]: 108%
Activity [16]: 97%
Activity [17]: 103%
Activity [18]: 127%
Activity [19]: 95%
Activity [20]: 101%
Activity [21]: 98%
Activity [22]: 113%
Activity [23]: 101%
Activity [24]: 104%
Activity [25]: 125%
Activity [26]: 95%
Activity [27]: 128%
Activity [28]: 90%
Compound: Cc1ccc(-c2cc(C(=O)Nc3ccnc(Cl)c3)nn2-c2ccc3ccccc3n2)cc1
Activity (Huh-7): Active
